# Test results published in article PMC10351452 (Autophagy, 2023).
# Columns and labels:
# [1] = test system: autophagosomes and autolysosomes in RFP-GFP-LC3B PANC1 cells; assay: Autophagy flux assay in RFP-GFP-LC3B PANC1 stable cells; assay type: cell-based, human; details: RFP-GFP-LC3B PANC1, CQ 10 µM, 24 h
# How it was run: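 PANC1 cells transfected with an RFP-GFP-LC3B vector and kept two weeks under puromycin to give a stable polyclonal line. Plated on coverslips at 3X105 cells/well and treated next day, with CQ 10 µM as a comparator. After 24 h: DAPI stain, 4% paraformaldehyde fixation, confocal imaging. Autophagosomes RFP+GFP+; autolysosomes counted as red minus green dots per cell. Normalised to DMSO, mean ± SD, n = 3 biological repeats, two-way ANOVA/Sidak.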
# PANC1 cells = assay: Cell viability; assay type: cell-based, human; details: CQ 10 µM, day 4; stated as similar to compound 189
# [2] = test system: NCI-H460 human lung cancer cells; assay: Cell viability; assay type: cell-based; details: CQ 10 µM, 4 days
# NCI-H1299 cells = assay: Cell viability; assay type: cell-based, human; details: CQ, 4 days
# How it was run: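 HEC-1A (DMEM/F12) and NCI-H1299 (RPMI) cells, media with 10% FBS, plated at 2000 cells/well and treated next day with test compound 10 µM. CQ 10 µM was used in HEC-1 cells. CellTiter-Glo luminescence read after 4 days and expressed as growth relative to DMSO. Mean ± SD; n = 11 for HEC-1A, n = 6 for NCI-H1299. One-way ANOVA with Tukey.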
# [3] = test system: BCL2L1(BCL-XL)-BAX interaction; assay: PCA lysate mixing protocol BCL2L1-L1 + BAX-L2; assay type: biochemical; details: 1 µM ABT-737 incubated with BCL2L1-L1 lysate 1 h prior to BAX-L2 lysate
Compound,number of autophagosomes and autolysosomes per cell [1],reduction of growth of PANC1 cells (PANC1 cells) [%],effect on growth of NCI-H460 cells [2],response of NCI-H1299 cells (viability) (NCI-H1299 cells),luminescence in BCL2L1-L1/BAX-L2 PCA [3]
"CCN(CC)CCCC(C)Nc1ccnc2cc(Cl)ccc12 (centres unmarked) [CQ, chloroquine]",shift toward increased number of autophagosomes at the expense of autolysosomes,> 50,no effect,did not respond,–
CN(C)CC[C@H](CSc1ccccc1)Nc1ccc(S(=O)(=O)NC(=O)c2ccc(N3CCN(Cc4ccccc4-c4ccc(Cl)cc4)CC3)cc2)cc1[N+](=O)[O-] [ABT-737],–,–,–,–,significant decrease in luminescence
